Compound activity: PubChem, several laboratories
TPT1 inhibitor: inhibitors of Candida albicans tRNA 2'-phosphotransferase TPT1; recombinant caTPT1, FP RNA substrate dephosphorylation; inhibition, % at 5 µM; 0.81% of 300,000 active;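 active means inhibition above the mean of all tested compounds plus 3 SD, set per screening campaign, cut at about 24% in these data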
HNF4A DNA FP: change in binding of human HNF4 alpha to DNA. AID 1224865. HNF4a-FITC DNA binding, fluorescence polarization, 1 h. activity change, % at 10 µM. P41235. 0.3% of 360,000 active; in the data active means activity change above about 30%, passing the limit was not always enough
Target sequence (P41235 whole entry, looked up): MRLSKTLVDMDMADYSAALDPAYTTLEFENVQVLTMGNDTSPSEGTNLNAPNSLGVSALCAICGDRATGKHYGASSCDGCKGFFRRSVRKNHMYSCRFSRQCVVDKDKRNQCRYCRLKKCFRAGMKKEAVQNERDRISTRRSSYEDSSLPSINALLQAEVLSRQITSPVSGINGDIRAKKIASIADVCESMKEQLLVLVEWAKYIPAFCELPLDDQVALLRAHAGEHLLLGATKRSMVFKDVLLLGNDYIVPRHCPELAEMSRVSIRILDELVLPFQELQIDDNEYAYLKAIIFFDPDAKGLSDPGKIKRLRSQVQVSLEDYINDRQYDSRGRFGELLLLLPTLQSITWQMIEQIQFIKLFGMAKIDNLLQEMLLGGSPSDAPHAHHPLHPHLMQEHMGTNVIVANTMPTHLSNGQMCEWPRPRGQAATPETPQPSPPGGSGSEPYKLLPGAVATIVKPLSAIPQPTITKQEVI
CSN inh: inhibitors of human CSN-mediated cullin deneddylation | Purified CSN, SCF-Nedd8-OG deneddylation, fluorescence polarization | inhibition, % at 12.5 µM | 0.38% of 360,000 active | AID 651999;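 active means pattern-corrected inhibition above about 35%, with an unprinted fluorescence ratio check between 0.5 and 1.5, limit read from the data, passing the limit was not always enough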
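Assay system: purified human Csn5 enzyme expressed in HEK293T cells; measure: % inhibition; also added: SCFSkp2-Nedd8OG substrate at 10 nM final; technique: fluorescence polarization; times: reaction 90 min, room temperature; medium: Tris buffer pH 7.5, NaCl, DTT, Tween-20, trehalose, ovalbumin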
SENP1 FRET inh: inhibitors of human SENP1 SUMO protease catalytic domain | inhibition, % at 10 µM | Q9P0U3 | recombinant SENP1 catalytic domain, CyPet-SUMO1-YPet FRET cleavage | 0.21% of 360,000 active;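 active means inhibition at least 30% at 10 µM, raw YFP signal under a set limit, fluorescence ratio 0.5 to 1.5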
Target sequence (Q9P0U3 419-644 limits assumed): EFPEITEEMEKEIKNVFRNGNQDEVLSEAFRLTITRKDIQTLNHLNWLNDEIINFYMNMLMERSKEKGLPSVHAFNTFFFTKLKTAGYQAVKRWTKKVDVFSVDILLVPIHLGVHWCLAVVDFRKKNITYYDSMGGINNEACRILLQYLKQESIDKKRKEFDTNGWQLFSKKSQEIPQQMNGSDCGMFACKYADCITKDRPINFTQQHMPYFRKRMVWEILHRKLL
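Test system: human SENP1 catalytic domain; medium: Tris pH 8 buffer plus EDTA, NaCl, BME, BSA, NP40, catalase; incubation: 50 min reaction at room temperature; technique: FRET, CFP and YFP emission; controls: no-enzyme low control and enzyme-plus-DMSO high control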
UBC9 SUMO inh: inhibitors of human SUMOylation (UBC9); 0.36% of 290,000 active; P63279; AID 2006; HTRF SUMOylation assay, SAE1/SAE2 + UBC9, in vitro; inhibition, % at 35 µM; in the data active means inhibition above about 50%, passing the limit was not always enough
Rpn11 inh: inhibitors of human proteasome Rpn11; AID 588493; 0.59% of 360,000 active; calls only at 20 µM; O00487; human 26S proteasome, Ub4-pepOG fluorescence polarization; 20S core pre-blocked with epoxomicin;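 active means inhibition at 20 µM, scaled to each plate's controls, above about 33%, limit read from the data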
Rpn11 confirm: Rpn11 inhibition confirmation, single concentration; shares compounds with Rpn11 inh; purified human 26S proteasome, Ub4-pepOG fluorescence polarization; proteasome pretreated with epoxomicin; inhibition, % at 20 µM; 29% of 1,900 active
MMP-2 inh: blocks human MMP-2, flagging nonselective RPN11 hits. shares compounds with Rpn11 inh. recombinant MMP-2, FRET peptide cleavage fluorescence. inhibition, % at 20 µM. 4% of 1,900 active;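 further: human MMP-2 activated beforehand with APMA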
Thrombin inh: counter-screen for RPN11 inhibitors: inhibition of bovine thrombin; bovine thrombin cleavage of Ub4-pepOG, fluorescence polarization; AID 602333; shares compounds with Rpn11 inh; 13% of 1,900 active; inhibition, % at 20 µM;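 active means mean inhibition at least 40% at 20 µM, or signal 3 deviations below plate average, so some actives read negative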
Large screens that a line does not name were inactive (follow-up assays come after a bar, where shown). The list is not random: actives were taken first. Their share in the collection is about 1.8%. Unless noted, no stated cut-off is given here; in the data, active means inhibition above about 40%; inactive means the rest.

O=C(C(=O)N1CCN(C(=O)c2ccco2)CC1)c1c[nH]c2ccccc12	none
O=S(=O)(NCc1cccnc1)c1cccc2nsnc12	none
O=C(O)C1CC(=O)N(c2ccc(F)c(F)c2)C1 (stereo not given)	none
COC(=O)C(Cc1ccccc1)NC(=O)CNC(=O)c1sc2ccccc2c1Cl (stereo not given)	none
COC(=O)C(C)N1C(=O)S/C(=C\c2cc(C)n(-c3ccccn3)c2C)C1=O (stereo not given)	Rpn11 inh active | Rpn11 confirm inactive | MMP-2 inh inactive | Thrombin inh inactive
O=C(Cn1cccc1C(=O)c1ccccc1)NCc1ccc2c(c1)OCO2	none
CC1(C(=O)NCc2cccnc2)CCN1C(=O)c1cccc(F)c1 (stereo not given)	none (no result: TPT1 inhibitor, UBC9 SUMO inh)
COc1ccc(CCNC(=O)CC(=O)N/N=C/c2ccc(C(=O)O)cc2)cc1OC	none
Cc1cc(C)c2cc3c(N)c(C(=O)Nc4c(C)[nH]c(=O)[nH]c4=O)sc3nc2c1	TPT1 inhibitor 47.8, Rpn11 inh active | Rpn11 confirm 121.7 | MMP-2 inh inactive | Thrombin inh inactive
Oc1cccc(/C=N/Nc2nn3cnnc3c3ccccc23)c1	none
CCOc1ccc(-n2c(SCC(=O)NCc3ccco3)nnc2-c2c[nH]c3ccccc23)cc1	none
COc1ccc(-n2c(SCC(=O)NCC3CCCO3)nc3ccccc3c2=O)cc1Cl (stereo not given)	Rpn11 inh active (no result: TPT1 inhibitor, UBC9 SUMO inh) | Rpn11 confirm inactive | MMP-2 inh inactive | Thrombin inh inactive
COC(=O)Cn1c(=NC(=O)c2nc3ccccc3s2)sc2cc(S(N)(=O)=O)ccc21	Rpn11 inh active | Rpn11 confirm inactive | MMP-2 inh inactive | Thrombin inh inactive
Cc1ccc(C)c(C(=O)CCC(=O)NNC(=O)Cn2nc(C)cc2C)c1	none (no result: UBC9 SUMO inh)
COc1ccc(CC(=O)Nc2ccc(OC(C)=O)cc2C(=O)O)cc1	none
CSc1nc2nccc(-c3ccc(-c4ccccc4)cc3)n2n1	Rpn11 inh active | Rpn11 confirm inactive | MMP-2 inh inactive | Thrombin inh inactive
N#Cc1cnc(SCC(=O)NNC(=O)COc2cccc3ccccc23)nc1N	TPT1 inhibitor 51.2, Rpn11 inh active | Rpn11 confirm inactive | MMP-2 inh inactive | Thrombin inh inactive
Cc1ccc(C2=N/C(=C\c3c(C)nn(-c4ccccc4)c3N3CCCC3)C(=O)O2)cc1	none
Cn1c(C(=O)NCCN2CCN(Cc3ccccc3)CC2)cc2c(=O)n(C)c3ccccc3c21	none
Cc1ccc(NC(=O)CN(C)C(=O)COC(=O)/C=C/c2cccs2)cc1	none (no result: UBC9 SUMO inh)
Cn1cnnc1SCC(=O)Nc1ccc2nc(SCc3ccccc3)sc2c1	Rpn11 inh active | Rpn11 confirm inactive | MMP-2 inh inactive | Thrombin inh inactive
COc1ccc(C2SCC(=O)N2c2c(C)n(C)n(-c3ccccc3)c2=O)cc1OC (stereo not given)	Rpn11 inh active | Rpn11 confirm inactive | MMP-2 inh inactive | Thrombin inh inactive
Cc1cccc(-c2nc(Nc3cccc(O)c3)c3ccccc3n2)c1	Rpn11 inh active | Rpn11 confirm inactive | MMP-2 inh inactive | Thrombin inh inactive
CCC(=O)Nc1c(C#N)c2nc3ccccc3nc2n1C1CCCCC1	Rpn11 inh active | Rpn11 confirm inactive | MMP-2 inh inactive | Thrombin inh inactive
C[C@@H](CN1C2=NC[C@H](C)N2C[C@H]1Cc1ccc(O)cc1)NC(=O)CCC1CCCCC1	none
COc1ccccc1NC(=O)CCc1nc2sc3c(c2c(=O)[nH]1)CCCC3	Rpn11 inh active (no result: UBC9 SUMO inh) | Rpn11 confirm 67.1 | MMP-2 inh inactive | Thrombin inh inactive
CC(=O)c1ccc2c(c1)C1C=CCC1C(c1ccc(S(=O)(=O)N3CCOCC3)cc1)N2 (stereo not given)	none
CCOC(=O)C1CCCN(C(=O)c2ccc(C)cc2O)C1 (stereo not given)	none
O=C(O)c1cc(-c2ccc(/C=N/Nc3ccc([N+](=O)[O-])cn3)o2)ccc1Cl	Rpn11 inh active (no result: TPT1 inhibitor) | Rpn11 confirm inactive | MMP-2 inh inactive | Thrombin inh inactive
COc1ccc(CNC(=O)C[C@H]2C[C@H](C(=O)N3CCCCC3)[C@@]3(CCc4ccccc4)c4[nH]c5cc(-c6ccco6)ccc5c4CCN3C2=O)cc1OC	Rpn11 inh active (no result: TPT1 inhibitor, UBC9 SUMO inh) | Rpn11 confirm inactive | MMP-2 inh inactive | Thrombin inh inactive
O=C(O)c1ccc2c(c1)C1C=CCC1C(c1ccncc1)N2 (stereo not given)	none
O=C(N/N=C/c1ccc(Cl)c([N+](=O)[O-])c1)c1ccc2c(c1)OCCO2	Rpn11 inh active (no result: TPT1 inhibitor, UBC9 SUMO inh) | Rpn11 confirm inactive | MMP-2 inh 54.4 | Thrombin inh inactive
Cc1sc2nc(CSc3ccc([N+](=O)[O-])c(C(F)(F)F)c3)[nH]c(=O)c2c1C	Rpn11 inh active | Rpn11 confirm inactive | MMP-2 inh inactive | Thrombin inh inactive
O=C(NCCn1cccc1)c1cccc2ccccc12	none
CCOc1cc(/C=C2/N=C(C)C(C(=O)OC)=C2O)ccc1O	Rpn11 inh active | Rpn11 confirm inactive | MMP-2 inh inactive | Thrombin inh inactive
CC(=O)NN1C(=O)/C(=C\c2ccc(Br)o2)SC1=S	SENP1 FRET inh 55.0, Rpn11 inh active | Rpn11 confirm inactive | MMP-2 inh inactive | Thrombin inh inactive
CCCCN=C1NN=C(c2cc3ccccc3o2)CS1	Rpn11 inh active | Rpn11 confirm inactive | MMP-2 inh inactive | Thrombin inh inactive
C=CCn1cc(/C=N/NC(=O)COc2cccc3cccnc23)c2ccccc21	Rpn11 inh active | Rpn11 confirm 88.4 | MMP-2 inh inactive | Thrombin inh 52.6
O=C(NC12CC3CC(CC(C3)C1)C2)N1CCC(O)CC1	Rpn11 inh active | Rpn11 confirm inactive | MMP-2 inh inactive | Thrombin inh inactive
C=CCn1c(SCC(=O)NNC(=O)Nc2ccc(C)cc2)nnc1-c1ccccc1	none
CCn1cc(C(=O)O)c(=O)c2cc(Br)ccc21	none
COc1cccc(C(c2ccccc2)N2C3CCC2CN(S(=O)(=O)c2ccc(F)cc2)CC3)c1 (stereo not given)	none (no result: UBC9 SUMO inh)
Cc1cccc2cc3c(N)c(C#N)sc3nc12	none
O=c1cc(CN2CCCCCCC2)c2ccccc2o1	Rpn11 inh active (no result: TPT1 inhibitor, UBC9 SUMO inh) | Rpn11 confirm inactive | MMP-2 inh inactive | Thrombin inh inactive
